From ChEMBL document CHEMBL1155830, “Asymmetric synthesis of 2,3-dihydro-2-arylquinazolin-4-ones: methodology and application to a potent fluorescent tubulin inhibitor with anticancer activity” (J Med Chem, 2008) come the findings set out here.

Assay [1] can be described thus: Inhibition of tubulin polymerization.
Assay [2] deals with HCT-116. As to the kind of experiment: Antiproliferative activity against human HCT116 cells after 72 hrs. It is filed as functional. The following applies: HCT-116, 72 h. The essentials:
(§1)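 HCT-116 cells were kept in McCoy's 5a with 1.5 mM L-glutamine and 5% FBS, and MDA-MB-435 cells in D-MEM with 1.5 mM L-glutamine and 5% FBS, both at 37 °C in humidified 5% CO2. Cells were seeded at 3200 per well, allowed to attach, and given vehicle or drug at 10 nM–3 µM (n = 8) for 72 h. Live cells were read by CellTiter 96 AQueous at 490 nm, and the 50% inhibitory value was taken from the dose–response curve.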

Assay [3] relates to MDA-MB-435. As to the kind of experiment: Antiproliferative activity against human MDA-MB-435 cells after 72 hrs. It is filed as functional. The conditions noted are these: MDA-MB-435, 72 h. The method, boiled down: as §1
Assay [4] in a line: Displacement of [3H]colchicine from tubulin at 5 uM. (In general: In a radioligand displacement assay an active substance lowers the binding of a labelled ligand.)
The nature of assay [5]: Displacement of [3H]colchicine from tubulin at 50 uM.

Molecules are shown by their SMILES.

Usually IC50 stands for the concentration that gives 50% inhibition. For orientation: GI50 means the concentration that inhibits growth by half. A lower GI50 goes with greater sensitivity of the cells. What is called inhibition is the percentage by which the read-out fell short of the control. A higher inhibition goes with a strong effect. The molecule `Cc1ccccc1-c1ccc([C@H]2NC(=O)c3cc([N+](=O)[O-])ccc3N2)cc1` registered a half-maximal inhibitory concentration (IC50) in assay [1] of 16 µM. Also, the GI50 in assay [2] is 0.93 µM; in assay [3], 1.1 µM. The inhibition was 2.1% in assay [4] and 5.5% in assay [5].
For `Cc1ccccc1-c1ccc([C@@H]2NC(=O)c3cc([N+](=O)[O-])ccc3N2)cc1` the same measures were 1.1 µM, 0.1 µM, 0.0001 µM, 28% and 66%.
`COc1ccc(/C=C\c2cc(OC)c(OC)c(OC)c2)cc1O` came in with an inhibition in assay [4] of 99%.
The molecule `Cc1ccccc1-c1ccc(C2NC(=O)c3cc([N+](=O)[O-])ccc3N2)cc1` (racemic) came in with an IC50 in assay [1] of 1.7 µM. Further, the figures for the 50% growth inhibitory concentration (GI50) in assay [2] and in assay [3] were 0.3 µM and 0.1 µM, respectively. In addition, the inhibition in assay [4] came to 17%; in assay [5] it was 51%.
With `CC(=O)O[C@H]1C(=O)[C@@]2(C)[C@H]([C@H](OC(=O)c3ccccc3)[C@]3(O)C[C@H](OC(=O)[C@H](O)[C@@H](NC(=O)c4ccccc4)c4ccccc4)C(C)=C1C3(C)C)[C@]1(OC(C)=O)CO[C@@H]1C[C@@H]2O` [PACLITAXEL], the GI50 in assay [3] was 0.004 µM.
